Test results from ChEMBL document CHEMBL5352453, “Hit-to-lead optimization of a 2-aminobenzimidazole series as new candidates for chagas disease” (Eur J Med Chem, 2023).

How the values were obtained:
[1] = Metabolic stability in CD1 mouse liver microsomes assessed as intrinsic clearance measured upto 60 mins by LC-MS/MS analysis; format: ADME; conditions: read-out: CLH
Method in brief: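 CD1 mouse liver microsomes at 0.25 mg/mL, compound at 0.5 µM, pH 7.4, 37 °C, started with NADPH. Sampled at 0, 5, 10, 20, 30 and 60 min and quenched with acetonitrile:methanol containing tolbutamide. Measured by LC-MS/MS; CLint (k × 1000/0.25, µL/min/mg) derived by non-linear regression of % remaining over time.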

[2] = Selectivity index, ratio of CC50 for cytotoxicity against human MRC5 cells to EC50 for Trypanosoma cruzi Tulahuen CL2 amastigotes expressing beta galactosidase infected in human MRC5 cells; format: toxicity, cell-based; conditions: read-out: Selectivity Index
Method in brief: (§1)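 T. cruzi Tulahuen CL2 β-galactosidase strain grown in MRC-5 cells (MEM, 5% heat-inactivated FCS, 37 °C, 5% CO2). MRC-5 cells (4 x 10^3/well) plus parasites (4 x 10^4/well) exposed 7 days to 4-fold dilutions from 64 µM down; final DMSO <1%. CPRG with Nonidet added, absorbance at 540 nm after 4 h. IC50 calculated against untreated-infected (100%) and non-infected (0%) controls. SI = MRC-5 CC50/IC50.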

Trypanosoma cruzi [3] = assay: Antitrypanosomal activity against Trypanosoma cruzi Tulahuen CL2 amastigotes expressing beta galactosidase infected in human MRC5 cells assessed as reduction in parasite burden using chlorophenol red beta-D-galactopyranoside as substrate and measured after 7 days by spectrophotometric analysis; format: functional, organism-based; conditions: Tulahuen CL2, MRC5, 168 h; method in brief: as §1
[4] = Drug metabolism in S9 cells assessed as turnover; conditions: mouse
Trypanosoma cruzi [5] = assay: Antitrypanosomal activity against intracellular Trypanosoma cruzi amastigote infected primary peritoneal mouse macrophages assessed as reduction in amastigote population; format: functional; set-up: concentration or dose not given beside the values
Method in brief: (§2)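 High-content imaging of primary mouse macrophages infected with T. cruzi. Counts both amastigotes per cell and percentage of infected cells. 96 h exposure, with maximal activity scored at 10 µM. IC50 and IC90 against intracellular amastigotes taken from the same 96 h incubation.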

Trypanosoma cruzi [6] = assay: Antitrypanosomal activity against intracellular Trypanosoma cruzi amastigote infected primary peritoneal mouse macrophages assessed as reduction in infection rate; format: functional; method in brief: as §2
Trypanosoma cruzi [7] = assay: Antitrypanosomal activity against intracellular Trypanosoma cruzi amastigote infected primary peritoneal mouse macrophages assessed as reduction in amastigote population measured after 96 hrs; format: functional, organism-based; conditions: for IC50: 96 h; for IC90: time 96 hrs; method in brief: as §2
[8] = Kinetic solubility of the compound at pH 2 PBS buffer measured after 24 hrs shaken by LC-MS/MS analysis; format: physicochemical; conditions: read-out: Kinetic_solubility
Method in brief: (§3)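 Compounds from 10 mM DMSO stocks diluted in PBS pH 7.4 or pH 2.0 to 250 µM final, 2.5% DMSO, in duplicate. Shaken 24 ± 1 h at 200 rpm, room temperature, then centrifuged to remove precipitate. Supernatant quantified by LC-MS/MS against per-compound calibration at 1–50 µM.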

[9] = Kinetic solubility of the compound at pH 7.4 PBS buffer measured after 24 hrs shaken by LC-MS/MS analysis; format: physicochemical; conditions: read-out: Kinetic_solubility; method in brief: as §3
[10] = Passive permeability of the compound at 10 uM at pH 6.5 to 7.4 donor portion/acceptor portion by PAPMA assay; format: ADME; conditions: not told, read-out: permeability
Method in brief: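 PAMPA on pre-coated membranes. Donor holds 10 µM compound in PBS pH 6.5; acceptor holds PBS pH 7.4. Incubated 5 h at 37 °C. Donor, acceptor and initial donor samples quenched and quantified by LC-MS/MS to calculate effective permeability (Pe). Run in triplicate.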

[11] = Cytotoxicity against mouse 3T3 cells assessed as reduction in cell viability measured after 24 hrs by colorimetric assay; format: toxicity, cell-based; conditions: NIH3T3 cells
[12] = Cytotoxicity against human MRC5 cells assessed as reduction in cell viability measured after 24 hrs by colorimetric assay; format: toxicity, cell-based
[13] = Cytotoxicity against primary peritoneal mouse macrophages assessed as reduction in cell viability measured after 24 hrs by colorimetric assay; format: toxicity, cell-based, Peritoneal macrophage
[14] = Cytotoxicity against rat L6 cells assessed as reduction in cell viability measured after 24 hrs by colorimetric assay; format: toxicity, cell-based
[15] = Cytotoxicity against human HepG2 cells assessed as reduction in cell viability measured after 24 hrs by colorimetric assay; format: toxicity, cell-based
Trypanosoma cruzi [16] = assay: Antitrypanosomal activity against intracellular Trypanosoma cruzi amastigote infected mouse 3T3 cells assessed as reduction in amastigote population measured after 48 hrs

Compound | microsomal CLint [1] [µL/min/mg] | selectivity ratio [2] | IC50 (Trypanosoma cruzi [3]) [µM] | other results
CCCn1c(NC(=O)c2ccccn2)nc2cc(F)ccc21 | 413 | 7 | 1.1 | metabolised [4]: 66.2%
O=C(Cn1ccnc1[N+](=O)[O-])NCc1ccccc1 [BENZNIDAZOLE] | – | – | – | Activity (Trypanosoma cruzi [5]): 99%; inhibition (INH) (Trypanosoma cruzi [6]): 94%; IC50 (Trypanosoma cruzi [7]): 2.62 µM; IC90 (Trypanosoma cruzi [7]): 12.6 µM; IC50 (Trypanosoma cruzi [16]): 2.57 µM
N#Cc1ccc2nc(NC(=O)c3cc(C(F)(F)F)n[nH]3)n(CC(F)(F)F)c2c1 | 25 | > 42 | 1.5 | Activity (Trypanosoma cruzi [5]): 99%; inhibition (INH) (Trypanosoma cruzi [6]): 97%; IC50 (Trypanosoma cruzi [7]): 0.57 µM; IC90 (Trypanosoma cruzi [7]): 0.88 µM; solubility kinetic at 24 h [8]: < 1 µM; solubility kinetic at 24 h [9]: < 1 µM; Papp at 10 µM [10]: 2 ×10⁻⁶ cm/s; CC50 at 24 h [11]: > 40 µM; CC50 at 24 h [12]: > 64 µM; CC50 at 24 h [13]: 25 µM; CC50 at 24 h [14]: 12 µM; CC50 at 24 h [15]: 1.8 µM
N#Cc1ccc2nc(NC(=O)c3ccnc(C(F)(F)F)c3)n(CC(F)(F)F)c2c1 | 27 | > 231 | 0.28 | Activity (Trypanosoma cruzi [5]): 98%; inhibition (INH) (Trypanosoma cruzi [6]): 91%; IC50 (Trypanosoma cruzi [7]): 0.14 µM; IC90 (Trypanosoma cruzi [7]): 0.31 µM; solubility kinetic at 24 h [8]: < 1 µM; solubility kinetic at 24 h [9]: < 1 µM; Papp at 10 µM [10]: 2.3 ×10⁻⁶ cm/s; CC50 at 24 h [11]: > 40 µM; CC50 at 24 h [12]: > 64 µM; CC50 at 24 h [13]: 4 µM; CC50 at 24 h [14]: 50 µM; CC50 at 24 h [15]: 2.4 µM; IC50 (Trypanosoma cruzi [16]): 1.32 µM
O=C(Nc1nc2cc(F)cnc2n1CC(F)(F)F)c1ccc(C(F)(F)F)nc1 | 113 | 6 | 0.15 | –
Cn1nccc1C(=O)Nc1nc2cc(CN3CCCC3)ccc2n1CC(F)(F)F | 23 | 2 | 8.1 | –
CCCn1c(NC(=O)c2cccnc2)nc2ccc(C#N)cc21 | 200 | > 4 | 18 | –
Cn1nccc1C(=O)Nc1nc2ccc(C#N)cc2n1CC(C)(C)O | 23 | > 5 | 13 | –
CCCn1c(NC(=O)c2cccc(C(F)(F)F)n2)nc2cccnc21 | 285 | > 27 | 2.4 | –
CCCn1c(NC(=O)Cc2ccc(F)cc2)nc2ccc(C(=O)NC)cc21 | 66 | 1 | 34 | –
Cc1nn[nH]c1C(=O)Nc1nc2ccc(C#N)cc2n1CC(F)(F)F | 141 | 1 | 64 | –
N#Cc1ccc2nc(NC(=O)c3cc(C(F)(F)F)n[nH]3)n(CC(F)F)c2c1 | 70 | 11 | 0.49 | –
CC[C@@H]([C@H](C)O)n1ncn(-c2ccc(N3CCN(c4ccc(OC[C@@H]5CO[C@@](Cn6cncn6)(c6ccc(F)cc6F)C5)cc4)CC3)cc2)c1=O [POSACONAZOLE] | – | – | – | Activity (Trypanosoma cruzi [5]): 100%; inhibition (INH) (Trypanosoma cruzi [6]): 98%; IC50 (Trypanosoma cruzi [7]): 0.001 µM; IC90 (Trypanosoma cruzi [7]): 0.002 µM; IC50 (Trypanosoma cruzi [16]): 0.002 µM
CCCn1c(NC(=O)c2cccnc2)nc2cc(F)c(F)cc21 | 446 | > 30 | 2.1 | –
Cn1nc(C(F)(F)F)cc1C(=O)Nc1nc2ccc(C#N)cc2n1CCF | 39 | 11 | 2.1 | –
Cc1cc(C(=O)Nc2nc3ccc(C#N)cc3n2CC(F)(F)F)nn1C | 181 | 1 | 64 | –
Cn1nccc1C(=O)Nc1nc2cc(CN3CCOCC3)ccc2n1CC(F)(F)F | 23 | 5 | 8.3 | –
CCCn1c(NC(=O)c2cccnc2)nc2cccnc21 | 275 | > 15 | 4.4 | –
CCCn1c(NC(=O)Cc2ccc(F)cc2)nc2cccnc21 | 1500 | > 49 | 1.3 | –
Cn1nccc1C(=O)Nc1nc2cccnc2n1CC(F)(F)F | 119 | 2 | 3.9 | –
Cn1nccc1C(=O)Nc1nc2cc(F)cnc2n1CC(F)(F)F | 44 | 3 | 0.84 | –

Further lines, with some results ahead:

microsomal CLint [1] [µL/min/mg] | Compound | selectivity ratio [2] | IC50 (Trypanosoma cruzi [3]) [µM] | other results
18 | N#Cc1ccc2nc(NC(=O)c3ccc(C(F)(F)F)nc3)n(CC(F)(F)F)c2c1 | > 25 | 2.6 | Activity (Trypanosoma cruzi [5]): 99%; inhibition (INH) (Trypanosoma cruzi [6]): 98%; IC50 (Trypanosoma cruzi [7]): 0.19 µM; IC90 (Trypanosoma cruzi [7]): 0.57 µM; solubility kinetic at 24 h [8]: < 1 µM; solubility kinetic at 24 h [9]: < 1 µM; Papp at 10 µM [10]: 5.4 ×10⁻⁶ cm/s; CC50 at 24 h [11]: > 40 µM; CC50 at 24 h [12]: > 64 µM; CC50 at 24 h [13]: 8 µM; CC50 at 24 h [14]: 18 µM; CC50 at 24 h [15]: 1.1 µM
36 | N#Cc1ccc2nc(NC(=O)Cn3cccn3)n(CC(F)(F)F)c2c1 | 9 | 6.6 | –
26 | O=C(Nc1nc2cc(F)ccc2n1C1CCOCC1)c1cccnc1 | 5 | 8.5 | –
23 | Cc1nnnn1CC(=O)Nc1nc2ccc(C#N)cc2n1CC(F)(F)F | > 1 | 50 | –
399 | CCCn1c(NC(=O)Cc2ccc(F)cc2)nc2cc(F)c(F)cc21 | > 121 | 0.53 | –
265 | CCCn1c(NC(=O)c2ccccn2)nc2cccnc21 | > 8 | 8.4 | –
164 | CCCn1c(NC(=O)c2cccnc2)nc2cc(F)ccc21 | > 8 | 8.2 | metabolised [4]: 1.91%
73 | Cn1ccc(C(=O)Nc2nc3ccc(C#N)cc3n2CC(F)(F)F)n1 | 1 | 64 | –
86 | O=C(Nc1nc2ccc(F)cc2n1CC(F)(F)F)c1ccc(C(F)(F)F)nc1 | > 2 | 42 | –
28 | Cn1nc(C(F)(F)F)cc1C(=O)Nc1nc2ccc(C#N)cc2n1CC(F)(F)F | 34 | 0.23 | Activity (Trypanosoma cruzi [5]): 99%; inhibition (INH) (Trypanosoma cruzi [6]): 97%; IC50 (Trypanosoma cruzi [7]): 0.19 µM; IC90 (Trypanosoma cruzi [7]): 0.36 µM; solubility kinetic at 24 h [8]: < 1 µM; solubility kinetic at 24 h [9]: < 1 µM; Papp at 10 µM [10]: 2.4 ×10⁻⁶ cm/s; CC50 at 24 h [11]: > 40 µM; CC50 at 24 h [12]: 8 µM; CC50 at 24 h [13]: 1 µM; CC50 at 24 h [14]: 19 µM; CC50 at 24 h [15]: 1.1 µM; IC50 (Trypanosoma cruzi [16]): 0.99 µM
